In ChEMBL document CHEMBL2331322, “Synthesis and antimicrobial activity of some new benzo and naphthonitrile derivatives” (2013):
Values after ≈ are worked out from the molar mass of the structure shown.

Key:
Type in all cases: functional
[1] = test system: Fusarium oxysporum; test: Antimicrobial activity against Fusarium oxysporum after 48 hrs by microdilution susceptibility test
How it was run: (§1)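 MIC was determined by broth microdilution, using Müller–Hinton broth for bacteria and Sabouraud liquid medium for fungi. Stocks were made in DMF and serially diluted twofold. Wells were inoculated at 10⁶ CFU/mL and plates incubated at 36 °C for 24–48 h, with controls included. Only compounds giving agar-diffusion zones >14 mm were tested.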

[2] = test system: Bacillus subtilis; test: Antimicrobial activity against Bacillus subtilis after 24 hrs by microdilution susceptibility test; how it was run: as §1
[3] = test system: Escherichia coli; test: Antimicrobial activity against Escherichia coli at 1 mg/mL after 24 hrs by agar disc diffusion method; settings: read-out: DIZ
How it was run: (§2)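 Sterile 5 mm filter paper disks were impregnated with test solution in DMF (1 mg/mL) and placed on agar plates seeded with the test organism, in triplicate. Bacteria were incubated at 37 °C for 24 h and fungi for […] (so in the source). The read-out was the average inhibition zone diameter around the disks, in mm.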

[4] = test system: Bacillus thuringiensis; test: Antimicrobial activity against Bacillus thuringiensis after 24 hrs by microdilution susceptibility test; how it was run: as §1
[5] = test system: Bacillus thuringiensis; test: Antimicrobial activity against Bacillus thuringiensis at 1 mg/mL after 24 hrs by agar disc diffusion method; settings: read-out: DIZ; how it was run: as §2
[6] = test system: Botrytis fabae; test: Antimicrobial activity against Botrytis fabae after 48 hrs by microdilution susceptibility test; how it was run: as §1
[7] = test system: Escherichia coli; test: Antimicrobial activity against Escherichia coli after 24 hrs by microdilution susceptibility test; how it was run: as §1
[8] = test system: Pseudomonas aeruginosa; test: Antimicrobial activity against Pseudomonas aeruginosa after 24 hrs by microdilution susceptibility test; how it was run: as §1
[9] = test system: Pseudomonas aeruginosa; test: Antimicrobial activity against Pseudomonas aeruginosa at 1 mg/mL after 24 hrs by agar disc diffusion method; settings: read-out: DIZ; how it was run: as §2
[10] = test system: Bacillus subtilis; test: Antimicrobial activity against Bacillus subtilis at 1 mg/mL after 24 hrs by agar disc diffusion method; settings: read-out: DIZ; how it was run: as §2
[11] = test system: Botrytis fabae; test: Antimicrobial activity against Botrytis fabae at 1 mg/mL […] by agar disc diffusion method; settings: read-out: DIZ
[12] = test system: Fusarium oxysporum; test: Antimicrobial activity against Fusarium oxysporum at 1 mg/mL after 48 hrs by agar disc diffusion method; settings: read-out: DIZ; how it was run: as §2

| MIC [1] [µg/mL] | MIC [2] [µg/mL] | MIC [4] [µg/mL] | MIC [6] [µg/mL] | MIC [7] [µg/mL] | MIC [8] [µg/mL] | SMILES | MBC [2] [µg/mL] | zone of inhibition at 1000 µg/mL [3] [mm] | zone of inhibition at 1000 µg/mL [5] [mm] | MBC [7] [µg/mL] | zone of inhibition at 1000 µg/mL [9] [mm] | zone of inhibition at 1000 µg/mL [10] [mm] | zone of inhibition at 1000 µg/mL [11] [mm] | zone of inhibition at 1000 µg/mL [12] [mm] |
| --- | --- | --- | --- | --- | --- | --- | --- | --- | --- | --- | --- | --- | --- | --- |
| 12.5 (≈ 48 µM) | 12.5 (≈ 48 µM) | 25 (≈ 96 µM) | 25 (≈ 96 µM) | 25 (≈ 96 µM) | 25 (≈ 96 µM) | Cc1ccc(/N=N/C(C#N)c2ccccc2C#N)cc1 (centres undefined) | 100 (≈ 384 µM) | 30 | 33 | 200 (≈ 768 µM) | 16 | 35 | 35 | 33 |
| 12.5 (≈ 45.2 µM) | 6.25 (≈ 22.6 µM) | 12.5 (≈ 45.2 µM) | 12.5 (≈ 45.2 µM) | 12.5 (≈ 45.2 µM) | 25 (≈ 90.5 µM) | COc1ccc(/N=N/C(C#N)c2ccccc2C#N)cc1 (centres undefined) | 100 (≈ 362 µM) | 35 | 36 | 50 (≈ 181 µM) | 30 | 39 | 38 | 37 |
| 6.25 (≈ 21.5 µM) | 3.12 (≈ 10.7 µM) | 6.25 (≈ 21.5 µM) | 6.25 (≈ 21.5 µM) | 6.25 (≈ 21.5 µM) | 6.25 (≈ 21.5 µM) | N#Cc1ccccc1C(C#N)/N=N/c1ccc([N+](=O)[O-])cc1 (centres undefined) | 50 (≈ 172 µM) | 36 | 37 | 100 (≈ 343 µM) | 35 | 43 | 40 | 41 |
| 12.5 (≈ 47.3 µM) | 12.5 (≈ 47.3 µM) | 12.5 (≈ 47.3 µM) | 25 (≈ 94.6 µM) | 25 (≈ 94.6 µM) | 25 (≈ 94.6 µM) | N#Cc1ccccc1C(/N=N/c1ccccc1)C(N)=O (centres undefined) | 100 (≈ 378 µM) | 15 | 37 | 200 (≈ 757 µM) | 31 | 37 | 15 | 27 |
| 25 (≈ 83.7 µM) | 6.25 (≈ 20.9 µM) | 12.5 (≈ 41.8 µM) | 12.5 (≈ 41.8 µM) | 12.5 (≈ 41.8 µM) | 25 (≈ 83.7 µM) | N#Cc1ccccc1C(/N=N/c1ccc(Cl)cc1)C(N)=O (centres undefined) | 50 (≈ 167 µM) | 27 | 33 | 100 (≈ 335 µM) | 15 | 38 | 16 | 16 |
| 25 (≈ 89.8 µM) | 25 (≈ 89.8 µM) | 50 (≈ 180 µM) | 25 (≈ 89.8 µM) | 50 (≈ 180 µM) | 12.5 (≈ 44.9 µM) | Cc1ccc(/N=N/C(C(N)=O)c2ccccc2C#N)cc1 (centres undefined) | 100 (≈ 359 µM) | 15 | 36 | 200 (≈ 719 µM) | 16 | 31 | 20 | 38 |
| 25 (≈ 84.9 µM) | 25 (≈ 84.9 µM) | 12.5 (≈ 42.5 µM) | 50 (≈ 170 µM) | 12.5 (≈ 42.5 µM) | 25 (≈ 84.9 µM) | COc1ccc(/N=N/C(C(N)=O)c2ccccc2C#N)cc1 (centres undefined) | 100 (≈ 340 µM) | 30 | 19 | 100 (≈ 340 µM) | 32 | 32 | 26 | 16 |
|  | 6.25 (≈ 15.8 µM) | 6.25 (≈ 15.8 µM) |  | 6.25 (≈ 15.8 µM) | 6.25 (≈ 15.8 µM) | CC(=O)OCC1=C(C(=O)O)N2C(=O)[C@@H](NC(=O)Cc3cccs3)[C@H]2SC1 [CEPHALOTHIN] |  | 38 | 37 |  | 37 | 36 |  |  |

| SMILES | MIC [1] [µg/mL] | MIC [2] [µg/mL] | MIC [4] [µg/mL] | MIC [6] [µg/mL] | MIC [7] [µg/mL] | MIC [8] [µg/mL] | MBC [2] [µg/mL] | zone of inhibition at 1000 µg/mL [3] [mm] | zone of inhibition at 1000 µg/mL [5] [mm] | MBC [7] [µg/mL] | zone of inhibition at 1000 µg/mL [9] [mm] | zone of inhibition at 1000 µg/mL [10] [mm] | zone of inhibition at 1000 µg/mL [11] [mm] | zone of inhibition at 1000 µg/mL [12] [mm] |
| --- | --- | --- | --- | --- | --- | --- | --- | --- | --- | --- | --- | --- | --- | --- |
| CC1(C)S[C@@H]2[C@H](NC(=O)[C@H](N)c3ccccc3)C(=O)N2[C@H]1C(=O)O [AMPICILLIN] |  | 3.12 (≈ 8.94 µM) |  |  | 6.25 (≈ 17.9 µM) |  | 50 (≈ 143 µM) | 38 |  | 25 (≈ 71.5 µM) |  | 40 |  |  |
| O=C(N[C@H](CO)[C@H](O)c1ccc([N+](=O)[O-])cc1)C(Cl)Cl [CHLORAMPHENICOL] |  | 3.12 (≈ 9.67 µM) | 3.12 (≈ 9.67 µM) |  | 6.25 (≈ 19.3 µM) | 6.25 (≈ 19.3 µM) |  | 37 | 44 |  | 38 | 44 |  |  |
| C[C@@H]1C[C@@H]([C@H](O)CC2CC(=O)NC(=O)C2)C(=O)[C@@H](C)C1 [CYCLOHEXIMIDE] | 3.12 (≈ 11.1 µM) |  |  | 3.12 (≈ 11.1 µM) |  |  |  |  |  |  |  |  | 42 | 43 |
